{"source": "ChEMBL document CHEMBL5653631", "about": "“A Potent and Selective ULK1 Inhibitor Suppresses Autophagy and Sensitizes Cancer Cells to Nutrient Stress” (iScience, 2018)", "key": {"[1]": {"target": "Insulin receptor-related protein (Homo sapiens) (UniProt P14616)", "sequence (P14616 27-742 limits assumed)": "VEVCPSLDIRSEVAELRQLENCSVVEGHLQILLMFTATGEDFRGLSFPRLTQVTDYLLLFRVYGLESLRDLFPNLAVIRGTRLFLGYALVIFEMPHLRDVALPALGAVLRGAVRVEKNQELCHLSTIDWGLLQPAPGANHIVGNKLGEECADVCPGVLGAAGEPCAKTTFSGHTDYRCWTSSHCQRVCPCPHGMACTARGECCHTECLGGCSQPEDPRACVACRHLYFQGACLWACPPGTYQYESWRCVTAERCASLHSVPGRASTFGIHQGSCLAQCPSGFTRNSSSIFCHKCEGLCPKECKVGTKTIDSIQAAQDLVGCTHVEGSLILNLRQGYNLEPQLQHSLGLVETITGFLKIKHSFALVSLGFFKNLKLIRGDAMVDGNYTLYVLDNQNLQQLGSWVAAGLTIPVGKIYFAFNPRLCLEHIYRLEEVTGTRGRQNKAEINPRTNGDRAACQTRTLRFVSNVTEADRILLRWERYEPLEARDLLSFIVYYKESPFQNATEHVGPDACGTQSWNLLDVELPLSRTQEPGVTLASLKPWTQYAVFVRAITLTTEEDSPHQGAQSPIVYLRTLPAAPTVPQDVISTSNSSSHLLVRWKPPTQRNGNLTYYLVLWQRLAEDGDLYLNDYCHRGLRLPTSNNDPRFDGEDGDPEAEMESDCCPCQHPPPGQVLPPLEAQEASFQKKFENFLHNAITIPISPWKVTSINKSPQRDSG", "sequence (P14616 747-1297 limits assumed)": "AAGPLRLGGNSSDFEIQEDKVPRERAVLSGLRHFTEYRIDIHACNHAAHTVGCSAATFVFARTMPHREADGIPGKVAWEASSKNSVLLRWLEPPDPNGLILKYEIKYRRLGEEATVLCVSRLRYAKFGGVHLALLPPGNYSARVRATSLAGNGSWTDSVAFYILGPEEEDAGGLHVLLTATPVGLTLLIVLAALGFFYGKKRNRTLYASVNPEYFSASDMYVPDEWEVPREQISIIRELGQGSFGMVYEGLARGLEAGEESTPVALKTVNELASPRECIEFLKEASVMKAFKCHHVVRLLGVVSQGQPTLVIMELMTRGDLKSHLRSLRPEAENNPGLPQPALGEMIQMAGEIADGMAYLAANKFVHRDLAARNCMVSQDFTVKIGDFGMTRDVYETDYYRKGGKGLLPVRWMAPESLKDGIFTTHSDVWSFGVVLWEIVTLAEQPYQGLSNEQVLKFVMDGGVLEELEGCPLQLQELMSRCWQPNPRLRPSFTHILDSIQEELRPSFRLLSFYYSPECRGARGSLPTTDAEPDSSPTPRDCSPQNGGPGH", "assay": "Inhibition of human recombinant IRR at 40 nM related to control ULK1"}, "[2]": {"target": "Tyrosine-protein kinase ABL2 (Homo sapiens) (UniProt P42684)", "sequence (P42684 whole entry)": "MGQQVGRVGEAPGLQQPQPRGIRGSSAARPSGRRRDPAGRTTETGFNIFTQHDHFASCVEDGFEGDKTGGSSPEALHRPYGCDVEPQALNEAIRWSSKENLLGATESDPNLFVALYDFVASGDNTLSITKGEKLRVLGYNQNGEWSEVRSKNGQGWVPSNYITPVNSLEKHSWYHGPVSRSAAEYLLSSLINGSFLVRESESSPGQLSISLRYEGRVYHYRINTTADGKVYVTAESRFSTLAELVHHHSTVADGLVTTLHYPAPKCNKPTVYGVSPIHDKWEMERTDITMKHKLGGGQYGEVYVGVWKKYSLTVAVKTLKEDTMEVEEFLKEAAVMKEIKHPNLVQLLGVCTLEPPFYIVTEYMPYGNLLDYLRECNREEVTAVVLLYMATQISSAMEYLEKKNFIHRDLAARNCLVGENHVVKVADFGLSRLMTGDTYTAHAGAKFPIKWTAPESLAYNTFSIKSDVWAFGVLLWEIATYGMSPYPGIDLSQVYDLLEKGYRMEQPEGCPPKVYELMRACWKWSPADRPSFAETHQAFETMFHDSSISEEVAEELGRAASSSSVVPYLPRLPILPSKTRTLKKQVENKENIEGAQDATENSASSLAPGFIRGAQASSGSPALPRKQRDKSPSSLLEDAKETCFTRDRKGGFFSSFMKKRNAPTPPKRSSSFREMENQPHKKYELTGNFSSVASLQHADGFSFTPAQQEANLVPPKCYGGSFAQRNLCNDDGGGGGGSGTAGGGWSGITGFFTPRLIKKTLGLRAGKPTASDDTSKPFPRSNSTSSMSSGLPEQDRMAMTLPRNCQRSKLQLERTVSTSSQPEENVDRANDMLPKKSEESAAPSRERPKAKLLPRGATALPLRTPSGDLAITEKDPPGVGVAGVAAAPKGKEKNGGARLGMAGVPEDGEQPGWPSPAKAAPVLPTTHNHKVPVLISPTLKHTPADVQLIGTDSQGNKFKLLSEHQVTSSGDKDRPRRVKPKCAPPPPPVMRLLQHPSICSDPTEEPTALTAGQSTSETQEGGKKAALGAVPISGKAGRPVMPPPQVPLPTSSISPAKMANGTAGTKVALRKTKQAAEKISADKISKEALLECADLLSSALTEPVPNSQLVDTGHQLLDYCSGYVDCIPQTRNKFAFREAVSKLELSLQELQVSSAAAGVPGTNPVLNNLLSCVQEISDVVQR", "assay": "Inhibition of human recombinant ABL2 at 40 nM related to control ULK1", "method_in_brief": "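Radiometric activity assays in a panel of 327 human recombinant kinases, each run in duplicate at one inhibitor concentration. Activity remaining is expressed as percent of vehicle control, and percent inhibition is calculated as 100% minus percent activity remaining.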"}, "[3]": {"target": "T1, Dual specificity mitogen-activated protein kinase kinase 6 (Homo sapiens) (UniProt P52564)", "T1 sequence (whole entry)": "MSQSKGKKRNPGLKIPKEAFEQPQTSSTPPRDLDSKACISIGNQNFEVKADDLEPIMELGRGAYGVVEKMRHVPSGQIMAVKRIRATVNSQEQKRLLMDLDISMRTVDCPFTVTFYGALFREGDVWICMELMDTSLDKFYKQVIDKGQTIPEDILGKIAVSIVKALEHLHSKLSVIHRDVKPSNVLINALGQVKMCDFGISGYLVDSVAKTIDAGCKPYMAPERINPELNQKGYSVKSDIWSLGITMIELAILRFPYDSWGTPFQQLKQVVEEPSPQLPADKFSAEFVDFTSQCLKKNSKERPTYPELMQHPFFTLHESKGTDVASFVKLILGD", "assay": "Inhibition of human recombinant MAP2K6 at 500 nM related to control ULK1"}, "[4]": {"target": "Hepatocyte growth factor receptor (Homo sapiens) (UniProt P08581)", "sequence (P08581 whole entry, looked up)": "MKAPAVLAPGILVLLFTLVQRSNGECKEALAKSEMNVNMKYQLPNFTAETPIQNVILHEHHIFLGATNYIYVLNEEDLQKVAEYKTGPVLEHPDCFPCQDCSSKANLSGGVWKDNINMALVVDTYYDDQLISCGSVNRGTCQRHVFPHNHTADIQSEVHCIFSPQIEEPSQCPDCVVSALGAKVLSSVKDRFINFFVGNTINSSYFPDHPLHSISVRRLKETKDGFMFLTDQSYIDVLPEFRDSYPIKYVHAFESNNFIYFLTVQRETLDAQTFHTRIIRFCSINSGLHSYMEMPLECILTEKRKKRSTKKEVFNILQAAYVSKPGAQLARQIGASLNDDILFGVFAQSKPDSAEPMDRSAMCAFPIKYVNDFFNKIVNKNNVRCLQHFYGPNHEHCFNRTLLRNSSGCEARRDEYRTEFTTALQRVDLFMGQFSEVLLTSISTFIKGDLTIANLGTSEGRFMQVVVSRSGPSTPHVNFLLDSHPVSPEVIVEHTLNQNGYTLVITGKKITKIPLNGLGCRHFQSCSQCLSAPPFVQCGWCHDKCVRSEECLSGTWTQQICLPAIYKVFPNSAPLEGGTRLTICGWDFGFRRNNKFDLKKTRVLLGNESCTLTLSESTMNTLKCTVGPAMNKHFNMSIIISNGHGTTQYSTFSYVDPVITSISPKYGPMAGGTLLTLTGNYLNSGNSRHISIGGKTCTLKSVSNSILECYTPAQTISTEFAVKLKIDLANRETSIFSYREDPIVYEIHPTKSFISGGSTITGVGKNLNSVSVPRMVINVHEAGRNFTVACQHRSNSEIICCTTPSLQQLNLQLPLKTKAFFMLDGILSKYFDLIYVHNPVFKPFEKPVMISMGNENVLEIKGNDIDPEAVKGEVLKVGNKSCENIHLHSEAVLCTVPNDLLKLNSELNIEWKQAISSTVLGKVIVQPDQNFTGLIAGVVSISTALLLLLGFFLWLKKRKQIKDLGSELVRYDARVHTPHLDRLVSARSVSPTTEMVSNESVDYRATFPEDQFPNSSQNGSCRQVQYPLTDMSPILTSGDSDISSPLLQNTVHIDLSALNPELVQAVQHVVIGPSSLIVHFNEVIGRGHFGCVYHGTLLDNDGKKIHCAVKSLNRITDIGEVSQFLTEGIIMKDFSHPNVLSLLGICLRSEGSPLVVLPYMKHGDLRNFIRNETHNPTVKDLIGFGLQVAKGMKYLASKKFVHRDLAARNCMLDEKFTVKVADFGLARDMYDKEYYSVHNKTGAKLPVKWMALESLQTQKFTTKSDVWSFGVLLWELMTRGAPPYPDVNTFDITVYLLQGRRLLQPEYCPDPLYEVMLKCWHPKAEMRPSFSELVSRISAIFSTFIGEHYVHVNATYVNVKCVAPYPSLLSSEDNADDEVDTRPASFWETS", "assay": "Inhibition of human recombinant MET at 500 nM in presence of ATP by radiometric assay relative to control"}, "[5]": {"target": "T2, Serine/threonine-protein kinase DCLK2 (Homo sapiens) (UniProt Q8N568)", "T2 sequence (whole entry)": "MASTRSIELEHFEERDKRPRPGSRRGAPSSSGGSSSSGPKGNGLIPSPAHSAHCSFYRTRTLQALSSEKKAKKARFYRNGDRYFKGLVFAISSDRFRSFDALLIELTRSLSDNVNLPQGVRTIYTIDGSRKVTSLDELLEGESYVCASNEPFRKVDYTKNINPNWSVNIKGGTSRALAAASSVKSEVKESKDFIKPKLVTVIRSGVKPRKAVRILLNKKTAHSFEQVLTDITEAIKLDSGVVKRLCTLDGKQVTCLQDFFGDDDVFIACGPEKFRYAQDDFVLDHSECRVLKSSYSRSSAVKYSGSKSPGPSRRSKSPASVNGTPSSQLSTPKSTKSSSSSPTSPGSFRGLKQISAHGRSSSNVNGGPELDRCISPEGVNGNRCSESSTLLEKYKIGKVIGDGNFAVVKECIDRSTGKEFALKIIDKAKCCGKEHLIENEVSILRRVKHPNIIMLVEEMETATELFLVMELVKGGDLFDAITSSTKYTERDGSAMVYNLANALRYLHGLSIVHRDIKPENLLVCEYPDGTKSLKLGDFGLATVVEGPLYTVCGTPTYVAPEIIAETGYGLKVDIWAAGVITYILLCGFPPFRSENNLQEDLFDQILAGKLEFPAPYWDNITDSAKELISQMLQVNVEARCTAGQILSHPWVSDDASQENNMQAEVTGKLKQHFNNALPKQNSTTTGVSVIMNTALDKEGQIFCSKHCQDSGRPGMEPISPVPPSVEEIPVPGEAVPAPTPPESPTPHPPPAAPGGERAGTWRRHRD", "assay": "Inhibition of human recombinant DCAMKL2 at 15 nM in presence of ATP by radiometric assay relative to control"}, "[6]": {"target": "Dual specificity protein kinase CLK1 (Homo sapiens) (UniProt P49759)", "sequence (P49759 whole entry, looked up)": "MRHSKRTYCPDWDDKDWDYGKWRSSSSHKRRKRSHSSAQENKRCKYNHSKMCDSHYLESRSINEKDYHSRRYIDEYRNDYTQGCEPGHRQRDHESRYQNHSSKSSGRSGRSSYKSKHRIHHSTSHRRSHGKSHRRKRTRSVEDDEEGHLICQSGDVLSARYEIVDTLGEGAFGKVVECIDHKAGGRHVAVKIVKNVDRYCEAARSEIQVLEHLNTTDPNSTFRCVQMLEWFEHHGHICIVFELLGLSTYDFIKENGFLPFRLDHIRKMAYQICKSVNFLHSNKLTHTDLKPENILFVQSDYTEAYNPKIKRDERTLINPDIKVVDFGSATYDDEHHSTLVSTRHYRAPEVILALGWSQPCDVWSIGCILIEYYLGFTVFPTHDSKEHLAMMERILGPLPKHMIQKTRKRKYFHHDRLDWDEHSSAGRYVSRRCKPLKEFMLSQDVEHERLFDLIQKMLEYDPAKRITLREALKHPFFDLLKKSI", "assay": "Inhibition of human recombinant CLK1 at 15 nM related to control ULK1"}, "[7]": {"target": "T3, Ephrin type-B receptor 1 (Homo sapiens) (UniProt P54762)", "T3 sequence (whole entry)": "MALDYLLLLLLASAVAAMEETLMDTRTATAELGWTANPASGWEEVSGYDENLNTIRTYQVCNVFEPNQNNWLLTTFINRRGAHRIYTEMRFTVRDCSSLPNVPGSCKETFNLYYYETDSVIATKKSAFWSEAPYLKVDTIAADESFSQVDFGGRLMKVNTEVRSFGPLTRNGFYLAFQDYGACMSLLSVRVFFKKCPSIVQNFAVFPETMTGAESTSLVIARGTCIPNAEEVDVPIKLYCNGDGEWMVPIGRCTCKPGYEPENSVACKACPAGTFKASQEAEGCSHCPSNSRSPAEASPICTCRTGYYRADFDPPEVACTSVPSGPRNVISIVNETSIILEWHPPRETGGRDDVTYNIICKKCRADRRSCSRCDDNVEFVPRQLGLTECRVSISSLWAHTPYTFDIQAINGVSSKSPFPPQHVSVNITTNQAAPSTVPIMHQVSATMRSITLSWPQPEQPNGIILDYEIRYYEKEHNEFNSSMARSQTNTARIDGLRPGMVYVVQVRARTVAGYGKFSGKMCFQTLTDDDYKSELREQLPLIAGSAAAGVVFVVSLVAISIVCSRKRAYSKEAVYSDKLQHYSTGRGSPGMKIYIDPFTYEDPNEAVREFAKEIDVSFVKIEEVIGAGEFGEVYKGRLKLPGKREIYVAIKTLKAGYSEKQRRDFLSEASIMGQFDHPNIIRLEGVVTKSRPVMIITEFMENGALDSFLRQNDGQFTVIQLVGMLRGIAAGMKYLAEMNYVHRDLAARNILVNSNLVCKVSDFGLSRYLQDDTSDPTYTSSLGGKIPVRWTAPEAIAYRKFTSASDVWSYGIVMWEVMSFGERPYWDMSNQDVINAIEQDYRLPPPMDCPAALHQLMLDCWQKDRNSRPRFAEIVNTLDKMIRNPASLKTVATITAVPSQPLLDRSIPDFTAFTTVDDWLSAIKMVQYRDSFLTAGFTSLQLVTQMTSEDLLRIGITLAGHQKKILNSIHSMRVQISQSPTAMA", "assay": "Inhibition of human recombinant EphB1 at 15 nM in presence of ATP by radiometric assay relative to control"}, "[8]": {"target": "Serine/threonine-protein kinase 4 (Homo sapiens) (UniProt Q13043)", "sequence (Q13043 whole entry, looked up)": "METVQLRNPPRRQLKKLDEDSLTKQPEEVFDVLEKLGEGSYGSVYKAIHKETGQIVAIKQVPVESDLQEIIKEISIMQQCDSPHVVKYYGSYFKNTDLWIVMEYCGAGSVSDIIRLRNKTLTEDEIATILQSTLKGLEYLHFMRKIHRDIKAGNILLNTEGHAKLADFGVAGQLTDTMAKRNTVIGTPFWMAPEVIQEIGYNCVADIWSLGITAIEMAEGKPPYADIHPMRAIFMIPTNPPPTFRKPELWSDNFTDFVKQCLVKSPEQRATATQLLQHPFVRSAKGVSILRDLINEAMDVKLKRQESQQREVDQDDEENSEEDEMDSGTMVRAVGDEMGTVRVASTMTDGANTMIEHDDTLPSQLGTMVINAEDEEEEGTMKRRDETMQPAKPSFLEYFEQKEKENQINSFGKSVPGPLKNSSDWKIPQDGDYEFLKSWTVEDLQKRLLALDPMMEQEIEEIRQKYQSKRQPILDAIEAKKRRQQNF", "assay": "Inhibition of human recombinant MST1 at 15 nM related to control ULK1"}}, "data": [{"smiles": "O=C(N[C@@H](C1CC1)C(F)(F)F)c1cc(-c2cnn3cc(-c4ccc(F)cc4)cnc23)cs1", "values": [{"measurement": "fold change (FC)", "setting": "[1]", "value": 0.03}, {"measurement": "fold change (FC)", "setting": "[2]", "value": 0.1}]}, {"smiles": "CNC(=O)c1ccccc1Oc1nc(Nc2cc(OC)c(OC)c(OC)c2)ncc1Br", "values": [{"measurement": "fold change (FC)", "setting": "[3]", "value": 0.07}, {"measurement": "inhibition", "setting": "[4]", "value": 32, "unit": "%"}]}, {"smiles": "CC(C)[C@H](NC(=O)c1cc(-c2cnn3cc(-c4ccc(OCCN5CCCCC5)cc4)cnc23)cs1)C(F)(F)F", "values": [{"measurement": "inhibition", "setting": "[5]", "value": 12, "unit": "%"}, {"measurement": "fold change (FC)", "setting": "[6]", "value": 0.95}, {"measurement": "inhibition", "setting": "[7]", "value": 12, "unit": "%"}, {"measurement": "fold change (FC)", "setting": "[8]", "value": 0.03}]}]}
